# Screening results as filed in PubChem.
# Only some compounds are listed: those with a hit (about 1.4% of all), similar ones and a draw of the others.
# hK5 inh: blocks human kallikrein 5 protease activity | Q9Y337 | recombinant hK5, fluorogenic AMC substrate cleavage | inhibition, % at 5 µM | hit rate 0.59% among 210,000 | AID 873;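 active = inhibition of 40% or more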;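 also: 0% = enzyme controls without compound and 100% = no-enzyme blanks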
# m-calpain inh: calpain II (pig) inhibition. purified calpain II, fluorogenic peptide substrate, 30 min. inhibition, % at 16 µM. hit rate 0.37% among 220,000. AID 1236;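 active = inhibition above about 50%, limit read from the data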
# thrombin 1536: blocks human thrombin protease activity | P00734 | alpha-thrombin, Boc-VPR-AMC fluorogenic substrate cleavage | inhibition, % at 5 µM | hit rate 0.26% among 220,000 | AID 1046;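 active = inhibition at or above 40%; inactive = inhibition below 40%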;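 also: 0% = enzyme with no compound and 100% = wells without enzyme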
#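 Assay system: human alpha-thrombin enzyme. Reagent: Boc-VPR-AMC substrate, 15 µM final. Compound dosing: one concentration per compound, 5 µM, with 0.2% DMSO. Incubation: room-temperature reaction. Technique: AMC fluorescence, 355/460 nm. Measure: % inhibition relative to enzyme controls and enzyme-free blanks.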
# FXIIa inh: inhibitors of human coagulation factor XIIa. P00748. purified FXIIa, Boc-QGR-AMC fluorogenic substrate, 2 h. inhibition, % at 5 µM. hit rate 0.3% among 220,000; in the data active = inhibition above about 40%;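 also: 0% = enzyme with no compound and 100% = blank without enzyme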
# FXIa inh 1536: factor XIa (human) inhibition; purified FXIa, Boc-Glu-Ala-Arg-AMC fluorogenic substrate; inhibition, % at 5 µM; hit rate 0.14% among 220,000; AID 798;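 active = inhibition of at least 40%; inactive = inhibition below 40%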;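 also: fluorescence of freed AMC excited at 355 nm; 0% = enzyme without compound and 100% = no enzyme blank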
# Target sequence (P03951 19-387 limits assumed): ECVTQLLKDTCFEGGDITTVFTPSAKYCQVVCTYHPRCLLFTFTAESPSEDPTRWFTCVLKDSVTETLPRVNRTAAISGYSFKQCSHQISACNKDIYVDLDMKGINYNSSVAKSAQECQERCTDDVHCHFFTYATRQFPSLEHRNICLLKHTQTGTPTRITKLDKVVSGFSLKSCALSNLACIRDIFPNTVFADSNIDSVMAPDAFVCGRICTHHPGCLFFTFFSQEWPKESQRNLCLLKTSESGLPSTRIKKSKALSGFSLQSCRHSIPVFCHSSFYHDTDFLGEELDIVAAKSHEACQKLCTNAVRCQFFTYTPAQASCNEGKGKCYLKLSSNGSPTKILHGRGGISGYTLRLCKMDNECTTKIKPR
# Target sequence (P03951 388-625 limits assumed): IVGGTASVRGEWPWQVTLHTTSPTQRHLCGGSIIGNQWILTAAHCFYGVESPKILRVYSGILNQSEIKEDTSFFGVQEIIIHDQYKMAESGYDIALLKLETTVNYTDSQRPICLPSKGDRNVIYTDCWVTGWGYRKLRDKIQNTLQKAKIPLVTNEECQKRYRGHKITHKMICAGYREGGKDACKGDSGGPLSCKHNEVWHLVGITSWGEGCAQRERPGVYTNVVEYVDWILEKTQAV
# Active calls of the source: *; i = inactive; nt = no result shown.
SMILES,hK5 inh,m-calpain inh,thrombin 1536,FXIIa inh,FXIa inh 1536
CCc1ccc2c(c1)C(c1ccc([N+](=O)[O-])cc1)=NNC(c1ccc(C)cc1)=N2,-10,61*,-8,4,9
Cn1c(N)c(C(=O)COC(=O)C2CCC(C(C)(C)C)CC2)c(=O)n(C)c1=O (configuration not stated),-3,110*,-6,2,-5
O=S(=O)(Nc1ccc(-n2cccc2)cc1)c1ccc(Cl)cc1Cl,-10,65*,7,9,-9
COCc1c(C(=O)OCc2nc(N)nc(Nc3ccccc3C)n2)oc2ccccc12,5,31,-2,51*,32
Cc1noc(C)c1COC(=O)CNC(=O)c1cccc(F)c1,-1,59*,-3,12,-2
C=CCn1c(SCC(=O)Nc2nc3ccccc3s2)nc(O)c(CC)c1=O,1,-10,-3,3,0
O=C(NCc1nc(-c2ccc(C(F)(F)F)cc2)no1)Nc1cc(Cl)cc(Cl)c1,5,-12,3,13,4
Cc1ccn(CC(=O)O)c(=O)c1,-2,17,-6,58*,28
CC1=Nc2ccc(C)cc2/C1=C/c1c(N)n2c(S(=O)(=O)C(C)C)nsc2nc1=O,-3,-26,-7,6,-5
COc1ccc(C(=O)N(C)c2c(C)n(C)n(-c3ccccc3)c2=O)cc1OC,7,70*,15,16,9
Cn1ncc(Cl)c(Oc2ccc(Cl)cc2)c1=O,-5,-2,1,16,10
C=CCN(CC=C)c1ccc(N2C(=O)C3CCCCC3C2=O)cc1[N+](=O)[O-] (configuration not stated),nt,38,1,7,2
Nc1c([N+](=O)[O-])cnnc1-c1ccccc1,-5,6,-8,0,-3
Cc1ccc(/C=N/NC(=O)c2cccc([N+](=O)[O-])c2)o1,41*,24,13,10,2
CC[n+]1ccc2cc(OC)c(OC)cc2c1Cc1ccc(OC)c(OC)c1,4,37,-9,7,0
COc1cc(C(=O)OCCN2CCOCC2)cc(OC)c1OC,-6,-21,0,14,-1
O=C(NCc1cccnc1)c1ccccc1CCc1ccccc1,2,50*,0,8,-1
Cc1ccc(NC2c3ncccc3C(=O)N2c2ccccc2C)cc1C (configuration not stated),47*,20,5,13,-1
O=C(NNC(=O)c1ccncc1)Nc1ccc([N+](=O)[O-])cc1,1,12,0,8,0
Cc1nc2ncnn2c(C)c1Cc1ccc(Cl)cc1F,-11,-17,1,19,10
O=C1CC2C(CC(OC(=O)c3ccc(-c4ccccc4)cc3)C2CO)O1 (configuration not stated),-8,-4,-2,8,-7
CC12CCC(c3c(C(=O)N4CCOCC4)nn(-c4ccccc4)c31)C2(C)C (configuration not stated),41*,16,2,40*,31
CCOc1ccc(N(CC(=O)Nc2cc(C)ccc2C)S(=O)(=O)c2c(C)[nH]c(=O)[nH]c2=O)cc1,34,8,16,100*,24
CCCCSc1nnc2c(n1)OC(C(=O)c1ccccc1)Nc1ccccc1-2 (configuration not stated),-15,65*,11,21,6
CCN(CC)S(=O)(=O)c1ccc2c(c1)c(=O)c(C(=O)NCc1ccco1)cn2C,0,-6,62*,7,-1
SMILES,hK5 inh,m-calpain inh,thrombin 1536,FXIIa inh,FXIa inh 1536
Cc1ccc(C(=O)c2c(C)oc3c2C(=O)C(=O)c2ccccc2-3)cc1,14,26,4,21,7
Cc1nc(SCCCSc2n[nH]c(C)n2)n[nH]1,28,22,26,28,9
CN(C)C(=O)COc1ncnc2scc(-c3ccc(F)cc3)c12,-12,11,2,3,-4
Nc1n[nH]c(N)c1N=Nc1ccc(Cl)cc1Cl,-15,27,-5,3,-8
N#Cc1c(/N=C/c2ccco2)sc2c1CCC2,19,9,104*,9,13
CSc1nsc2nc(=O)c(/C=C3\C(C)=Nc4ccc(C)cc43)c(N)n12,2,-36,6,42*,11
CCOC(=O)CCNC(=O)Nc1ccc2nc(C)n(Cc3cccc(Cl)c3)c(=O)c2c1,-8,66*,-2,-7,-8
Cc1nc2ccccc2c(=O)n1NC(=O)C1CC1,nt,-11,-3,11,0
Cc1ccc(O)c(-c2cc(-c3ccccc3C)[nH]n2)c1,50*,33,9,9,4
Cc1c(Cl)cnc(NC(=O)COC(=O)CCC(=O)c2cccs2)c1Cl,-7,-21,55*,6,14
Cc1ccccc1OCCCC(=O)Nc1nccs1,-29,-27,-8,2,-6
O=c1oc(-c2cccnc2)nc2ccccc12,9,10,82*,-3,3
Cc1nnc(Sc2cc(NCCO)c([N+](=O)[O-])c3nonc23)s1,-4,82*,-6,6,-3
Cc1noc(C)c1C(=O)N1CCN(c2cccc(Cl)c2)CC1,-2,-1,0,0,10
COc1ccc(-c2cc([C@H]3[C@@H]4C=CCC[C@@]4(C)C(=O)N3Cc3ccccc3)ccc2F)cc1,42*,0,11,14,20
Fc1ccc(CNc2nc(-c3ccccc3)nc3ccccc23)cc1,20,55*,-2,15,17
CC(C)n1nc(C(=O)OCC(=O)c2c[nH]c3ccccc23)c2ccccc2c1=O,-13,46,2,16,-4
Cc1cc(C)c(S(=O)(=O)Nc2ccc3c(c2)CCC3)c(C)c1,-8,51*,-4,-3,-9
Cc1ccc2c(CC(=O)NCC(C)(C)N3CCOCC3)coc2c1,10,-12,-2,7,5
O=C(NN1C(=O)C2C3CCC(O3)C2C1=O)c1ccc(Br)o1 (configuration not stated),-13,-11,-2,5,0
COC(=O)c1cc2occc2n1CC(=O)Nc1ccc(OC)c(OC)c1,-18,4,-4,12,3
O=C(COC(=O)CCc1nc2ccccc2c(=O)[nH]1)Nc1ccccc1Cl,1,-3,-1,7,1
O=C1c2ccc(-c3ccc4c(c3)C(=O)N(CCO)C4=O)cc2C(=O)N1CCO,45*,-45,9,25,53*
C=CCOc1ccccc1CNCCc1ccc(S(N)(=O)=O)cc1,-6,-4,-9,2,-7
COc1ccc(C(=O)Nc2ccccc2C(=O)NCc2ccco2)cc1OC,42*,-1,22,7,4
C(=N\n1cnnc1)/c1ccccc1OCCOc1ccccc1,-13,3,-8,3,-5
Cn1cc([N+](=O)[O-])c(C(=O)Nc2cc(Oc3cccnc3)cc([N+](=O)[O-])c2)n1,-20,59*,-6,-6,-2
CCOC(=O)N1CCN(C(=O)c2cnn3c(C)c(Cc4ccc(C)cc4)c(C)nc23)CC1,63*,-198,10,21,4
